Hits are enriched below; roughly 1.3% of the tested compounds scored in any of these assays.
ARFGAP1 inh – inhibitors of rat ARFGAP1 GAP activity, primary screen, biochemical, fluorescence polarization, GDP tracer; Arfgap1-stimulated ARF1 GTP hydrolysis, GDP FP detection; inhibition, % at 16.5 µM; hit rate 0.26% among 360,000;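 active means inhibition above a per-plate limit, mean inhibition of low control wells plus 3 SD, cut at about 25% in these data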;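 further: 0% = DMSO wells with enzyme and 100% = wells lacking Arfgap1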
Target sequence (Q62848 1-136 limits assumed): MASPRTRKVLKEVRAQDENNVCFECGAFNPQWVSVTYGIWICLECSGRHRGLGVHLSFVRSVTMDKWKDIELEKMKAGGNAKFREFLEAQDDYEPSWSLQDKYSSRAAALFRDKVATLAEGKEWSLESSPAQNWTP
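Material – truncated rat Arfgap1 GAP domain · Buffer or medium – HEPES-based buffer, pH 7.5 · Reagent – human ARF1(Δ1-17)-GTP substrate · Dosing – 16.5 µM single point, 1.26% DMSO · Schedule – GTP hydrolysis reaction 2 h at 25 °C · Technique – GDP detection by fluorescence polarization · Benchmarks – No-Arfgap1 wells (100%) versus DMSO full-reaction wells (0%) · Repeats – single replicate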
CASP6 VEID inh – human caspase-6 inhibitors, primary screen, biochemical, VEID-R110 fluorescence, single point, set 2; purified caspase-6, Z-VEID-R110 cleavage fluorescence; inhibition, % at 12.5 µM; hit rate 0.53% among 350,000; AID 686996, 2013;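 active means mean inhibition across replicates at least about 35%, with every replicate also reaching that limit, limit read from the data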;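 further: 0% = median of neutral control wells and 100% = no fluorescence left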
LEDGF integ inh – blockers of LEDGF/p75-dependent integrase strand transfer – biochemical, TR-FRET, high throughput, primary screen. HIV-1 integrase (with human LEDGF/p75). hit rate 0.64% among 370,000. TR-FRET IN-LEDGF/p75 DNA integration, Eu/Cy5. inhibition, % at 3.7 µM. AID 743269, 2014;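 active means inhibition above the screen-wide mean plus 3 SD, cut at about 13% in these data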;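 further: signal is the Cy5 over europium emission ratio at 671 and 618 nm; 0% = plate median of compound wells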
TDP2 inh – human TDP2 enzyme inhibitors, primary screen, biochemical, epi absorbance, recombinant enzyme. AID 720702, 2013. T5PNP hydrolysis, p-nitrophenol absorbance 415 nm. hit rate 0.34% among 370,000. Tyrosyl-DNA phosphodiesterase 2 (Homo sapiens), O95551. inhibition, % at 12.8 µM;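 active means inhibition above the mean of all tested compounds plus 3 SD, set per campaign, cut at about 25% in these data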;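 further: 0% = DMSO with enzyme and 100% = buffer with substrate but no TDP2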
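Evaluation: % inhibition relative to enzyme-containing and enzyme-free wells. Material: recombinant human TDP2. Benchmarks: enzyme-free and DMSO wells. Timing: enzyme reaction with compound for 2 h at 37 °C. Compound dosing: 12.8 µM only. Measured by: p-Nitrophenol epi absorbance. Reagent: T5PNP substrate at 5 mM, a TopII-DNA adduct mimic. Replication: single well per compound.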
ASAP1 GAP inh – inhibitors of human ASAP1 ArfGAP activity, primary screen, biochemical, fluorescence polarization. ASAP1-stimulated ARF1 GTP hydrolysis, GDP FP detection. AID 624377, 2012. Arf-GAP with SH3 domain, ANK repeat and PH domain-containing protein 1 (Homo sapiens), …. inhibition, % at 16.5 µM. hit rate 0.19% among 360,000;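 further: 0% = vehicle with enzyme and substrate and 100% = no enzyme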
Target sequence (Q9ULH1 325-724 limits assumed): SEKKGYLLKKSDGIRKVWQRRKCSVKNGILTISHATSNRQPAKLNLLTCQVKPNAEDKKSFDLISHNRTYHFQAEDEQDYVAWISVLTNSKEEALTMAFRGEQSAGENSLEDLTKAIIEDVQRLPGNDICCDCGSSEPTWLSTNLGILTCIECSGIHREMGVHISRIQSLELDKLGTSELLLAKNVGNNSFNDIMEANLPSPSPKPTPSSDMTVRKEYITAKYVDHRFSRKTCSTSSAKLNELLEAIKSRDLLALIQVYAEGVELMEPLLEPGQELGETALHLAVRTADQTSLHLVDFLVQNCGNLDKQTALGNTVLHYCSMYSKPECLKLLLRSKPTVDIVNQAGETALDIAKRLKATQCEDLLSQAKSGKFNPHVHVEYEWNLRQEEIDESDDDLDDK
ASAP1 inh confirm – ASAP1 GAP activity inhibitors, confirmation, biochemical, fluorescence polarization, human, triplicate; shares compounds with ASAP1 GAP inh; ASAP1-stimulated Arf1 GTPase, GDP fluorescence polarization; inhibition, % at 16.5 µM; hit rate 37% among 620;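 active means mean inhibition over triplicates exceeds the hit threshold derived for the earlier primary screening run, cut at about 25% in these data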
ARFGAP1 inh conf – ARFGAP1 inhibitor hit confirmation, biochemical, fluorescence polarization, triplicate. shares compounds with ARFGAP1 inh. ARFGAP1-stimulated ARF1 GTP hydrolysis, GDP tracer FP. inhibition, % at 16.5 µM. hit rate 30% among 890;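 active means average inhibition over triplicates above the hit cutoff set in the earlier primary screen, cut at about 25% in these data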;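 further: 0% = Arfgap1 plus ARF1-GTP with DMSO and 100% = wells lacking Arfgap1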
CASP1 counter – human caspase-1 inhibitors, dose response, selectivity assay for caspase-6 inhibitor project, biochemical, Z-YVAD-R110 fluorescence, cherry-pick, set 2; shares compounds with CASP6 VEID inh; purified caspase-1, Z-YVAD-R110 cleavage fluorescence; activity change, negative = inhibition, % at 35 µM; 100 tested, under 10 active;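 active means compounds lowering fluorescence whose fitted half-maximal concentration is no more than twice their top tested dose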
TDP2 inh conf – human TDP2 enzyme inhibitors, retest, confirmation, biochemical, epi absorbance, recombinant enzyme; shares compounds with TDP2 inh; absorbance read-out; inhibition, % at 12.8 µM; hit rate 22% among 1,100; AID 743263, 2014;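 further: 0% = vehicle with enzyme and 100% = no enzyme buffer only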
IN multimer up – HIV-1 IN multimer formation enhancers, counter-screen for LEDGF/p75 integration inhibitor project, biochemical, TR-FRET. activation, % at 7.7 µM. TR-FRET HIV-1 integrase multimerization. hit rate 17% among 2,000. shares compounds with LEDGF integ inh; in the data active means activation above about 8.9%
TR-FRET interf – TR-FRET optical interference artefacts, confirmation, artefact control for LEDGF/p75-dependent integration inhibitor project, biochemical, HIV-1 IN multimerization; TR-FRET optical interference counterscreen; inhibition, % at 7.7 µM; AID 1053135, 2014; shares compounds with LEDGF integ inh; 2,000 tested, under 10 active;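 active means inhibition above the mean over all tested compounds plus 3 SD, which no compound reached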;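 further: 0% = integrase with antibodies and DMSO and 100% = antibodies without integrase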
IN-LEDGF confirm – inhibitors of HIV-1 IN-LEDGF/p75 DNA integration, confirmation, biochemical, TR-FRET; shares compounds with LEDGF integ inh; TR-FRET LEDGF/p75-dependent HIV-1 integration; inhibition, % at 3.7 µM; hit rate 36% among 2,000; in the data active means inhibition above about 14%
* = called active by the depositor; . = no result given. Unless noted, no stated cut-off is given here; in the data, active means inhibition above about 25%; inactive means the rest.

SMILES | ARFGAP1 inh | CASP6 VEID inh | LEDGF integ inh | TDP2 inh | ASAP1 GAP inh | ASAP1 inh confirm | TDP2 inh conf | IN multimer up | TR-FRET interf | IN-LEDGF confirm | others
Cc1cccc(/C=C2/Sc3ccc(C(=O)NCCCN4CCOCC4)cc3NC2=O)c1 | 11.1 | 4.3 | -2.8 | 0.2 | 5.9 | . | . | . | . | .
O=C(Nc1ccc(-c2cc3ccccc3oc2=O)c(Cl)c1)c1cccnc1 | 62.5* | 0.4 | -2.1 | 1.7 | 46.0* | 58.7* | . | . | . | . | ARFGAP1 inh conf=81.7*
C[C@H]1CN([C@@H](C)CO)C(=O)c2cc(C#Cc3ccccc3)cnc2O[C@H]1CN(C)C(=O)CN(C)C | . | -0.8 | . | . | . | . | . | . | . | .
CC(C)CCNC(=O)C1CCN(S(=O)(=O)c2ccc3nc4c(c(C(=O)O)c3c2)CCCCC4)CC1 | 7.6 | 3.6 | -1.7 | 9.7 | 12.1 | . | . | . | . | .
O=c1c(-c2c(O)cc(O)c3c(=O)cc(-c4ccc(O)cc4)oc23)c(-c2ccc(O)cc2)oc2cc(O)cc(O)c12 | 19.9 | 82.9* | 24.9* | 0.0 | 24.9* | 26.8* | . | 40.4* | -203.7 | 50.4*
O=c1[nH]c(Nc2ccc(F)cc2)cc2ccccc12 | 42.8* | 99.5* | 52.9* | 76.8* | 36.6* | 32.2* | 64.9* | 1.3 | -4.4 | 66.6* | CASP1 counter=6.1
Cc1cccc(/C=N/NC(=O)C(C)Nc2cccc3ccccc23)n1 (stereo unspecified) | 15.1 | . | 31.8* | 67.2* | 29.0* | 6.4 | 23.9 | 2.4 | -12.1 | -7.2
Cc1cccc(NC(=O)Cn2cnc3c(oc4ccccc43)c2=O)c1C | 29.1* | -1.5 | 2.6 | -6.1 | 32.6* | 48.9* | . | . | . | . | ARFGAP1 inh conf=59.2*
O=C(CSc1nnnn1-c1ccccc1)Nc1nsc(-c2ccc(Cl)cc2)n1 | 43.9* | . | 0.2 | 2.5 | 26.1* | 45.2* | . | . | . | . | ARFGAP1 inh conf=58.4*
COc1ccc(N2CCN(C(=O)COC(=O)[C@@H](NC(=O)c3ccccc3Cl)C(C)C)CC2)cc1 | 14.8 | -1.8 | -3.9 | -0.2 | 4.8 | . | . | . | . | .
C/C=C/C=C/C(=O)N1CC2(CC(c3cccc(NC(=O)/C=C/C)c3)=NO2)C[C@@H]1C(N)=O (stereo partly specified) | 3.7 | 3.2 | 1.3 | 1.1 | -0.3 | . | . | . | . | .
O=C(c1ccco1)[C@@H]1[C@@H]2C(=O)N(c3ccc(F)cc3)C(=O)[C@@H]2C2c3ccccc3C=CN21 (stereo partly specified) | 5.4 | . | 11.0 | 29.0* | 25.5* | 9.4 | 17.4 | . | . | .
O=c1[nH]c(Nc2ccccc2Cl)cc2ccccc12 | 29.2* | 87.6* | 30.0* | 71.4* | 47.9* | 7.8 | 42.6* | 1.1 | -3.8 | 29.6* | ARFGAP1 inh conf=4.8;CASP1 counter=-9.5
C/C(=N\NC(=O)c1ccc([N+](=O)[O-])cc1)c1c(O)cc(C)oc1=O | -3.9 | -0.2 | 4.7 | 7.6 | 12.8 | . | . | . | . | .
Cc1ccc(NC(=O)COC(=O)c2ccco2)cc1C | -10.8 | 0.8 | -2.5 | 5.4 | 2.3 | . | . | . | . | .
CC(=O)Nc1nc(C)c(C(C)(C)C)s1 | -10.7 | 2.1 | 1.4 | 4.7 | 6.8 | . | . | . | . | .
S=C(Nc1ccc2nsnc2c1)N1CCCC1 | 5.9 | 46.9* | 31.6* | 67.3* | 35.3* | -1.8 | 44.9* | 1.7 | -6.0 | -2.3
CCOC(=O)c1sc(Nc2ccccc2)nc1C | -10.1 | . | -0.9 | 0.0 | 5.8 | . | . | . | . | .
COc1ccc(/C=N\NC(=O)c2ccc([N+](=O)[O-])c(C)c2)cc1COc1ccccc1C(N)=O | 78.5* | -0.9 | 0.1 | 1.9 | 47.4* | 87.8* | . | . | . | . | ARFGAP1 inh conf=122.9*
NC(=O)C1CCN(C2=C(Cl)C(=O)c3ccccc3C2=O)CC1 | 29.3* | . | 4.2 | 50.3* | 41.5* | 17.1 | 76.5* | . | . | . | ARFGAP1 inh conf=0.9
CC(Nc1cccc2ccccc12)C(=O)N/N=C/c1ccc([N+](=O)[O-])cc1 (stereo unspecified) | 6.3 | . | 16.2* | 30.9* | 26.2* | 8.6 | 0.0 | 0.3 | -1.3 | -3.8
N#C[C@@H]1[C@@H](c2ccccc2-c2cccc(F)c2)[C@H](CO)N1C(=O)C1CCCC1 | . | -0.6 | . | . | . | . | . | . | . | .
COC1=CC(=O)c2nc(Cl)ccc2C1=O | 8.9 | 99.7* | 31.8* | 84.8* | 37.6* | 16.7 | 78.2* | 2.3 | -8.2 | 57.5*
N/C(Cc1nc(-c2ccc(Br)cc2)cs1)=N\O | -3.3 | -4.8 | -3.1 | 5.9 | -0.6 | . | . | . | . | .
Nc1ccc(N2CCCCC2)c2nonc12 | 6.5 | 17.7 | 56.2* | 82.0* | 25.1* | 12.9 | 88.6* | 1.4 | -5.0 | 66.9*
CN(C)CCNC(=O)c1onc(CSc2ccc(F)c(F)c2)c1C(=O)NCCN(C)C | 9.6 | -76.1 | 0.1 | 3.3 | -4.9 | . | . | . | . | .

Screening results: PubChem, several laboratories
